Legend:
Assay type in all cases: functional
U-251 = assay: Growth inhibition of human U251 cells after 48 hrs by sulforhodamine B assay; settings: U-251, 48 h
Procedure, shortened: (§1)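 NCI 60-cell-line panel (nine cancer types), with cells grown in RPMI1640 plus 5% fetal calf serum and 2 mM L-glutamine. Cells are seeded at a density that depends on the line and preincubated 24 h. Compounds are then applied at a minimum of five 10-fold dilutions over a 5-log range with 48 h continuous exposure. Viability is read by SRB protein assay, and GI50 is derived from dose-response curves in units of 10^-5 M.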

IGROV-1 = assay: Growth inhibition of human IGROV1 cells after 48 hrs by sulforhodamine B assay; settings: IGROV-1, 48 h
Procedure, shortened: (§2)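 NCI 60-cell-line panel. Cells are grown in RPMI1640 with 5% fetal calf serum and 2 mM L-glutamine, seeded at a density set by growth characteristics, and preincubated 24 h. Compound is tested at a minimum of five concentrations at 10-fold dilution, with 48 h continuous exposure. Viability is read by sulforhodamine B protein assay. GI50, TGI and LC50 come from dose-response curves.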

SN12C = assay: Growth inhibition of human SN12C cells after 48 hrs by sulforhodamine B assay; procedure, shortened: as §2
SK-MEL-5 = assay: Growth inhibition of human SK-MEL-5 cells after 48 hrs by sulforhodamine B assay; settings: SK-MEL-5, 48 h; procedure, shortened: as §2
LOX IMVI = assay: Growth inhibition of human LOXIMVI cells after 48 hrs by sulforhodamine B assay; procedure, shortened: as §2
NCI-H226 = assay: Growth inhibition of human NCI-H226 cells after 48 hrs by sulforhodamine B assay; settings: NCI-H226, 48 h; procedure, shortened: as §2
OVCAR-8 = assay: Growth inhibition of human OVCAR8 cells after 48 hrs by sulforhodamine B assay; settings: OVCAR-8, 48 h; procedure, shortened: as §2
M14 = assay: Growth inhibition of human M14 cells after 48 hrs by sulforhodamine B assay; settings: M14, 48 h; procedure, shortened: as §2
T47D = assay: Growth inhibition of human T47D cells after 48 hrs by sulforhodamine B assay; procedure, shortened: as §1
MCF7 = assay: Antiproliferative activity against human MCF7 cells assessed as cell growth at 100 uM after 48 hrs by alamar blue assay; settings: MCF7, 48 h, read-out: Activity
Procedure, shortened: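 NCI three-cell-line primary screen. Cells are seeded and preincubated in microtiter plates. Compound is added at a single 10^-4 M concentration and cultures are incubated 48 h. The end-point is read with alamar blue. Results are given as percent growth relative to untreated control cells.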

SF-268 = assay: Growth inhibition of human SF268 cells after 48 hrs by sulforhodamine B assay; settings: SF-268, 48 h; procedure, shortened: as §2
SK-OV-3 = assay: Growth inhibition of human SKOV3 cells after 48 hrs by sulforhodamine B assay; settings: SK-OV-3, 48 h; procedure, shortened: as §2
HOP-92 = assay: Growth inhibition of human HOP92 cells after 48 hrs by sulforhodamine B assay; settings: HOP-92, 48 h; procedure, shortened: as §2
HCT-116 = assay: Growth inhibition of human HCT116 cells after 48 hrs by sulforhodamine B assay; settings: HCT-116, 48 h; procedure, shortened: as §2
K562 = assay: Growth inhibition of human K562 cells after 48 hrs by sulforhodamine B assay; settings: K562, 48 h; procedure, shortened: as §2
RXF 393 = assay: Growth inhibition of human RXF393 cells after 48 hrs by sulforhodamine B assay; settings: RXF 393, 48 h; procedure, shortened: as §2
NCI/ADR-RES = assay: Growth inhibition of human NCI/ADR-RES cells after 48 hrs by sulforhodamine B assay; procedure, shortened: as §2
SNB-75 = assay: Growth inhibition of human SNB75 cells after 48 hrs by sulforhodamine B assay; settings: SNB-75, 48 h; procedure, shortened: as §1
MDA-MB-231 = assay: Growth inhibition of human MDA-MB-231 cells after 48 hrs by sulforhodamine B assay; settings: MDA-MB-231, 48 h; procedure, shortened: as §2
SW-620 = assay: Growth inhibition of human SW620 cells after 48 hrs by sulforhodamine B assay; settings: SW-620, 48 h; procedure, shortened: as §1
UO-31 = assay: Growth inhibition of human UO31 cells after 48 hrs by sulforhodamine B assay; settings: UO-31, 48 h; procedure, shortened: as §1
SF-295 = assay: Growth inhibition of human SF295 cells after 48 hrs by sulforhodamine B assay; settings: SF-295, 48 h; procedure, shortened: as §2
SK-MEL-2 = assay: Growth inhibition of human SK-MEL-2 cells after 48 hrs by sulforhodamine B assay; settings: SK-MEL-2, 48 h; procedure, shortened: as §2
UACC-62 = assay: Growth inhibition of human UACC62 cells after 48 hrs by sulforhodamine B assay; settings: UACC-62, 48 h; procedure, shortened: as §1
[1] = Growth inhibition of human Hs 578T cells after 48 hrs by sulforhodamine B assay; procedure, shortened: as §2
HOP-62 = assay: Growth inhibition of human HOP62 cells after 48 hrs by sulforhodamine B assay; settings: HOP-62, 48 h; procedure, shortened: as §2
ACHN = assay: Growth inhibition of human ACHN cells after 48 hrs by sulforhodamine B assay; procedure, shortened: as §2
[2] = read-out: LC50 (the source's name)

COc1ccc(/C=N/c2nc3[nH]nc(C)n3c(=O)c2S(=O)(=O)NN2C(=O)C(CN3CCOCC3)SC2c2cccs2)cc1 (stereo unspecified)
GI50 (U-251): 15.6 µM
LC50 (U-251): > 100 µM
TGI (U-251): > 100 µM
GI50 (IGROV-1): 3.95 µM
LC50 (IGROV-1): > 100 µM
TGI (IGROV-1): 34.8 µM
GI50 (SN12C): 16.8 µM
LC50 (SN12C): > 100 µM
TGI (SN12C): 85.7 µM
GI50 (SK-MEL-5): 3.71 µM
TGI (SK-MEL-5): 24 µM
CC50 (SK-MEL-5; [2]): > 100 µM
GI50 (LOX IMVI): 8.97 µM
TGI (LOX IMVI): > 100 µM
GI50 (NCI-H226): 24.5 µM
LC50 (concentration killing 50% of cells) (NCI-H226): > 100 µM
TGI (NCI-H226): > 100 µM
GI50 (OVCAR-8): 60.6 µM
TGI (OVCAR-8): > 100 µM
GI50 (M14): 6.79 µM
LC50 (concentration killing 50% of cells) (M14): > 100 µM
TGI (M14): 38.7 µM
GI50 (T47D): 48 µM
TGI (T47D): > 100 µM
growth at 100 µM (MCF7): 24%
GI50 (SF-268): 18.5 µM
TGI (SF-268): > 100 µM
CC50 (SF-268; [2]): > 100 µM
GI50 (SK-OV-3): 20.2 µM
TGI (SK-OV-3): > 100 µM
GI50 (HOP-92): 12.4 µM
LC50 (HOP-92): > 100 µM
TGI (HOP-92): > 100 µM
GI50 (HCT-116): 4.72 µM
LC50 (concentration killing 50% of cells) (HCT-116): > 100 µM
TGI (HCT-116): 57.4 µM
GI50 (K562): 2.34 µM
LC50 (K562): > 100 µM
TGI (K562): 11.3 µM
GI50 (RXF 393): 16.6 µM
TGI (RXF 393): 94.2 µM
CC50 (RXF 393; [2]): > 100 µM
GI50 (NCI/ADR-RES): 9.98 µM
TGI (NCI/ADR-RES): 64.8 µM
GI50 (SNB-75): 35.5 µM
TGI (SNB-75): > 100 µM
GI50 (MDA-MB-231): 11.7 µM
LC50 (50% lethal concentration) (MDA-MB-231): > 100 µM
TGI (MDA-MB-231): 56.1 µM
GI50 (SW-620): 6.11 µM
GI50 (UO-31): 14.5 µM
LC50 (UO-31): > 100 µM
TGI (UO-31): 86.4 µM
GI50 (SF-295): 4.69 µM
LC50 (concentration killing 50% of cells) (SF-295): > 100 µM
TGI (SF-295): > 100 µM
GI50 (SK-MEL-2): 8.3 µM
LC50 (concentration killing 50% of cells) (SK-MEL-2): > 100 µM
TGI (SK-MEL-2): 81.9 µM
GI50 (UACC-62): 3.7 µM
TGI (UACC-62): 31.4 µM
CC50 (UACC-62; [2]): > 100 µM
GI50 [1]: 13.3 µM
LC50 (concentration killing 50% of cells) [1]: > 100 µM
TGI [1]: 82.1 µM
GI50 (HOP-62): 13.9 µM
LC50 (HOP-62): > 100 µM
TGI (HOP-62): > 100 µM
GI50 (ACHN): 5.48 µM
TGI (ACHN): > 100 µM
CC50 (ACHN; [2]): > 100 µM

— ChEMBL document CHEMBL1153046, “Synthesis and antitumor activity of substituted triazolo[4,3-a]pyrimidin-6-sulfonamide with an incorporated thiazolidinone moiety” (2009)
